Experimental data: ChEMBL document CHEMBL3286365, “Neoflavonoids as potential osteogenic agents from Dalbergia sissoo heartwood” (Bioorg Med Chem Lett, 2014)
Calls of active or inactive are those of the source. The rule behind the calls is not given here.

Legend:
Type in all cases: functional, cell-based
Calvarial osteoblast [1] = test: Increase in RunX2 gene expression in rat calvarial osteoblast cells by qPCR analysis
Calvarial osteoblast [2] = test: Increase in collagen 1 gene expression in rat calvarial osteoblast cells by qPCR analysis
Calvarial osteoblast [3] = test: Increase in osteocalcin gene expression in rat calvarial osteoblast cells by qPCR analysis
Calvarial osteoblast [4] = test: Osteogenic activity in rat calvarial osteoblast cells assessed as induction of cell differentiation by measuring alkaline phosphatase activity using pNPP as substrate by calorimetric analysis; conditions: for EC50: Rattus norvegicus, Calvarial osteoblast
Procedure, shortened: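 Primary rat calvarial osteoblasts, trypsinized at about 80% confluence, seeded at 2×10³ cells/well. Treated with compound (100µM, 1µM, 10nM, 100pM, 1pM) or vehicle for 48 h in α-MEM with 10% FBS, 10mM β-glycerophosphate, 50µg/ml ascorbic acid and 1% penicillin/streptomycin. Total ALP measured with p-nitrophenylphosphate substrate, absorbance at 405 nm. Mean±S.D. of three independent experiments.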

Calvarial osteoblast [5] = test: Increase in BMP-2 gene expression in rat calvarial osteoblast cells by qPCR analysis
Calvarial osteoblast [6] = test: Osteogenic activity in rat calvarial osteoblast cells assessed as induction of mineralization by Alizarin red-S staining
Procedure, shortened: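 Calvarial osteoblasts trypsinized at 80% confluence and plated at 2.5×10⁴ cells/well. Treated with compound in differentiation medium (ascorbic acid 50µg/ml, β-glycerophosphate 10mM), with medium changed every alternate day for up to 21 days. Fixed in 4% paraformaldehyde for 15 min, stained 30 min with 40mM Alizarin Red-S (pH 4.5). Dye extracted with 10% acetic acid, heated at 85°C, neutralized with ammonium hydroxide, OD read at 405 nm.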

EC50 (Calvarial osteoblast [4]) | SMILES | Activity (Calvarial osteoblast [1]) | Activity (Calvarial osteoblast [2]) | Activity (Calvarial osteoblast [3]) | concentration of maximal effect (Calvarial osteoblast [4]) | Activity (Calvarial osteoblast [5]) | Activity (Calvarial osteoblast [6])
1.01 nM | COc1cc2oc(=O)cc(-c3ccccc3)c2cc1O [DALBERGIN] | Active | Active | Active | 1 pM | Active | –
6.46 nM | COc1cc(OC)c(/C(=C/C=O)c2ccccc2)cc1O | Active | Active | Active | 100 pM | Active | Active

More lines, now with the values behind:

SMILES | EC50 (Calvarial osteoblast [4]) | Activity (Calvarial osteoblast [1]) | Activity (Calvarial osteoblast [2]) | Activity (Calvarial osteoblast [3]) | concentration of maximal effect (Calvarial osteoblast [4]) | Activity (Calvarial osteoblast [5]) | Activity (Calvarial osteoblast [6])
COC1=CC(=O)c2cc(-c3ccccc3)c3cc(O)c(OC)cc3c2C1=O [LATINONE] | – | Active | Active | Active | 1e+06 pM | Active | –
COc1cc2c(cc1O)C(c1ccccc1)=CCO2 | 1700 nM | Active | Active | Active | 10000 pM | Active | –
C=CC(c1ccccc1)c1cc(O)c(OC)cc1OC (stereo unspecified) [DALBERGIPHENOL] | – | Active | Active | Active | 10000 pM | Active | Active
COc1cc2oc(=O)cc(-c3ccccc3)c2cc1OC | – | Active | Active | Active | 1e+06 pM | Active | Active
